# Source: the EternaBench riboswitch data
# Legend:
# MS2 coat protein [1] = experiment: apparent Kd, MS2 coat protein; higher = weaker binding; RNA-MaP array; conditions: designed as: OFF switch for flavin mononucleotide
# Procedure, shortened: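 Designed RNAs were transcribed on an Illumina sequencing chip from sequenced DNA templates. They were incubated at room temperature with fluorescently labeled MS2 coat protein at 1.5 nM to 3 μM, for 0.8–1.5 h at the lowest to 10–20 min at the highest concentrations, in Tris-HCl pH 7.5 buffer with KCl, MgCl2, BSA, DTT, tRNA and Tween20, with or without input ligand. Apparent Kd is the median of per-cluster binding-curve fits. Designs measured on fewer than 10 clusters were excluded.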
# MS2 coat protein [2] = experiment: apparent Kd, MS2 coat protein; higher = weaker binding; RNA-MaP array; FMN 200 µM where present
# Procedure, shortened: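 The titrant was SNAP-549-labelled MS2 coat protein, run from 0.7 or 1.5 nM in doubling steps to 3 µM. It was applied to designs transcribed by stalled E. coli RNA polymerase on Illumina sequencing-chip clusters, without ligand first and then with constant ligand, in 100 mM Tris-HCl pH 7.5, 80 mM KCl, 4 mM MgCl2, BSA, DTT, yeast tRNA and Tween-20. The apparent Kd is the median of filtered per-cluster binding-curve fits, with green signal normalised to red-channel RNA signal and control-cluster median Fmax.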
# [3] = designed as: ON switch for flavin mononucleotide, no ligand
# [4] = ligand present: flavin mononucleotide, designed as: ON switch for flavin mononucleotide
# [5] = designed as: OFF switch for flavin mononucleotide, no ligand
# [6] = ligand present: flavin mononucleotide, designed as: OFF switch for flavin mononucleotide
Sequence,apparent Kd (MS2 coat protein [2]; [3]) [nM],apparent Kd (MS2 coat protein [2]; [4]) [nM],other results
AAACUCCGCAAGAAGGGUAUUCAAUGAAGUUGUACAGGAUAUUGGCGCAGACAUGAGGAUCACCCAUGUAAGUUCUUCAUGGUU,,,apparent Kd (MS2 coat protein [1]; no ligand): 125 nM; apparent Kd (MS2 coat protein [1]; ligand present: flavin mononucleotide): 120 nM
UUGAUUAUACAAGGAUAUCUAUUGUAAUUUCGUCUUACAUGAGGAUCACCCAUGUUAAUAUUUUUAGAGAAGGUGUAUUUUCAG,39.9,25.9,
UUGCCUCAGAACAUGAGGAUCACCCAUGUGCUGCGGGCAACGUAGGAUAUGAUGGUGCAACACCAUCAGAAGGAUGAUGGUACC,5.62,5.45,
UUGCGCUGUCGAGAGGAUAUGCGGUGUUGGACAUGAGGAUCACCCAUGUUAGCGAUUGCUUUACGGUAGAAGGCUCUUCAGCUGC,78.8,52.9,
UUGGACGUCGUAGGAAAUGUAGGAUAUUCCUACAUGAGGAUCACCCAUGUUGACAUGGAAGAAGGACAGAAGGACGAUGUCCAU,517,11,
UUGGACGUCGUAGGAUAAGUAGGAUAUUCCUACAUGAGGAUCACCCAUGUUGACAUGGAAGAAGGACAGAAGGACGAUGUCCAU,96.2,4.48,
UUGGACGUCGUAGGAUAUGUAGGAUACUCCUACAUGAGGAUCACCCAUGUUGACAUGGAGGACGGACAGAAGGACGGUGUCCAU,60.5,5.72,
UUGGACGUCGUAGGAUAUGUAGGAUAUUCCAACAUGAGGAUCACCCAUGUUGACAUGGAAGAAGGACAGAAGGACGAUGUCCAU,4.28,3.63,
UUGGACGUCGUAGGAUAUGUAGGAUAUUCCUACAUGAGGAUCACCCAUGUUGACAUGGAAGAAGGACAGAAGGGCGAUGUCCAU,352,5.27,
UUGGACGUCGUAGGAUAUGUAGGAUAUUCCUACAUGAGGAUCACCCAUGUUGACAUGGAAGAAGGACAGGAGGACGAUGUCCAU,346,7.82,
UUGGACGUCGUAGGGUAUGUAGGAUAUUCCUACAUGAGGAUCACCCAUGUUGACAUGGAAGAAGGACAGAAGGACGAUGUCCAU,106,4.37,
UUGGACGUCUUAGGAUAUGUAGGAUAUUCCUACAUGAGGAUCACCCAUGUUGACAUGGAAGAAGGACAGAAGGACGAUGUCCAU,418,11.2,
UUGGACUACGUAGGAUAUGUAGGAUAUUCCUACAUGAGGAUCACCCAUGUUAGCAUGGAAGAAGGACAGAAGGACGUGGUCCAU,1360,15.8,
UUGGAGUACGUAGGAUAUGUAGGAUAUUCCUACAUGAGGAUCACCCAUGUUUACAUGGAAGAAGGACAGAAGGACGUGCUCCAU,1120,14.7,
UUGGAGUUCGUAGGAUAUGUAGGAUAUUCCUACAUGAGGAUCACCCAUGUUUACAUGGAAGAAGGACAGAAGGACGAGCUCCAU,1580,16.2,
UUGGCAACGUAGAAGGGUGACAUGAGGAUCACCCAUGUGCCGAUAUUUCUCGAGAUAUGUCGGCCACAGGAUAUACGUGCGAAC,107,120,
UUGGUACAUGAGGAUCACCCAUGUGGGUCGGUCGCAGGAUAUGCCCGUGGGCGCUUGCGGGCAGAAGGGUGCCGUA,392,102,
UUGGUUGUCGUAGGAUAUGUAGGAUAUUCCUACAUGAGGAUCACCCAUGUUCGCAUGGAAGAAGGACAGAAUGACGAUGACCAG,1110,27.1,
UUGUAGUACGUAGGAUAUCAAUGAGGAUCACCCUGAGAAGGACGUGAGGACAUGAGGAUCACCCAUGUGGAUCACCCAUGUCAU,,,apparent Kd (MS2 coat protein [2]; [5]): 191 nM; apparent Kd (MS2 coat protein [2]; [6]): 145 nM
UUGUGGGAGCAGGAUAUCUUAUUUUUUUUUUGUGGAGAAGGGCUGACAUGAGGAUCACCCAUGUGGUCCUAGAU,,,apparent Kd (MS2 coat protein [2]; [5]): 28.2 nM; apparent Kd (MS2 coat protein [2]; [6]): 27.9 nM
UUGUGUGUAGAGGAUAUCUGCGCGCGCGCGCGCGGAGAAGGCUGUACAUGAGGAUCACCCAUGUUGUGUGUGUG,,,apparent Kd (MS2 coat protein [2]; [5]): 71.8 nM; apparent Kd (MS2 coat protein [2]; [6]): 29.9 nM
UUGUUACAUGAGGAUCACCCAUGUGAGGAUAUGGUUCGGUACUGUCCUGUCGCGUACUCCAGAAGGCACGUGUU,,,apparent Kd (MS2 coat protein [2]; [5]): 30.8 nM; apparent Kd (MS2 coat protein [2]; [6]): 37.4 nM
UUGUUGUAUGUAGGAUAUGCAUAUUAUUAUUAUGCAGAAGGACAUGAGGAUCACCCAUGUAUAUUAUUAUUAUAUAUUAUAUAU,,,apparent Kd (MS2 coat protein [2]; [5]): 30 nM; apparent Kd (MS2 coat protein [2]; [6]): 49.3 nM
UUGUUGUAUGUAGGAUAUGCAUAUUAUUAUUAUGCAGAAGGACAUGAGGAUCACCCAUGUAUGUUAUUAUUAUGUGUUAUGUGU,,,apparent Kd (MS2 coat protein [2]; [5]): 44 nM; apparent Kd (MS2 coat protein [2]; [6]): 71.5 nM
UUGUUUCGUCAUUAACAUGAGGAUCACCCAUGUAUCGUCUCAAAGGAUAUAUAUGCUUGUUUGCUAUAGAAGGUUGAUUGUUGU,71.2,67.2,
UUUAAUCGAAACAUGAGGAUCACCCAUGUGUUGUAAUUAACAUAGGAUAUUUGUAUACUUUUAUAAGAGAAGGAUGAUAAUACU,21.2,15.8,
